Data published in ChEMBL document CHEMBL2385031, “Design, synthesis, and initial evaluation of a high affinity positron emission tomography probe for imaging matrix metalloproteinases 2 and 9” (J Med Chem, 2013).

What was measured:
[1] = molecular target: T1, Interstitial collagenase (Homo sapiens, UniProt P03956); experiment: Inhibition of MMP1 (unknown origin)
T1 sequence (P03956 whole entry): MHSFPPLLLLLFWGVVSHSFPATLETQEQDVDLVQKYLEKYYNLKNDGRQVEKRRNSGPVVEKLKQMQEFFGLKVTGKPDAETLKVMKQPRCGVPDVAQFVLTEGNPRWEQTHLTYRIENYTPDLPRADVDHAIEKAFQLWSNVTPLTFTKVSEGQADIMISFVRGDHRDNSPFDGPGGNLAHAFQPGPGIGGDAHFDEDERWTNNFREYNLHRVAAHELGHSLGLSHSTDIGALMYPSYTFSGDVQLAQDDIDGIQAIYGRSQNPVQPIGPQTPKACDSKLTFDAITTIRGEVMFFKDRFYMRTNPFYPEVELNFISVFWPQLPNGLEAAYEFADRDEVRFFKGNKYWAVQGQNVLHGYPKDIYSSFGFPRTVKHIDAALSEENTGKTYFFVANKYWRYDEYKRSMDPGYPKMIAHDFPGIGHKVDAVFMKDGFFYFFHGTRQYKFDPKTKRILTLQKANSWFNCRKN

[2] = molecular target: 72 kDa type IV collagenase (Homo sapiens, UniProt P08253); experiment: Inhibition of human full length MMP2 using Mca-Pro-Leu-Gly-Leu-Dpa(Dnp)-Ala-Arg-NH2 as substrate measured up to 120 mins by fluorescence assay
72 kDa type IV collagenase, sequence (P08253 whole entry): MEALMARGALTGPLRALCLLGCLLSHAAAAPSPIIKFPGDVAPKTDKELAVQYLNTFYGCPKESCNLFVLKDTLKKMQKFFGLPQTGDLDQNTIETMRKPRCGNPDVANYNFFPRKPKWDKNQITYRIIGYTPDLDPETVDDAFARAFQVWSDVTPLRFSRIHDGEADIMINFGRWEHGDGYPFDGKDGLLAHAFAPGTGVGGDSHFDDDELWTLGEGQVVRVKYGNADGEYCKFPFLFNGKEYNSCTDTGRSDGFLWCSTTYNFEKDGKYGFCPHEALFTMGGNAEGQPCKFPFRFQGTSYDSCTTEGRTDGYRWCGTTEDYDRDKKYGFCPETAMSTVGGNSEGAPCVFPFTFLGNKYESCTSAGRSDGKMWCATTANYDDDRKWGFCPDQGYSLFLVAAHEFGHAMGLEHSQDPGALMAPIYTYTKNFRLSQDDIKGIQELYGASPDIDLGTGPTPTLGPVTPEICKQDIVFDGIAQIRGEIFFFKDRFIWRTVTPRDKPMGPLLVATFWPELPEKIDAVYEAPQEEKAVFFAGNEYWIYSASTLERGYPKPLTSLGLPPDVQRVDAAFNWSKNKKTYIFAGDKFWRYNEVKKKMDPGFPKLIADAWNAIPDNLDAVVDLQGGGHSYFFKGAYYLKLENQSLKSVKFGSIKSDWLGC
Outline: (§1)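 Recombinant full-length human enzyme activated with APMA, used at 0.1 nM final in 50 mM Tris/HCl pH 7.5, 10 mM CaCl2, 150 mM NaCl, 0.05% Brij-35. Inhibitor added from DMSO (e.g., 1 nM to 30 μM). Activity read as initial slope of fluorescence rise from cleavage of an internally quenched fluorogenic substrate; IC50 derived.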

[3] = molecular target: Matrix metalloproteinase-9 (Homo sapiens, UniProt P14780); experiment: Inhibition of human full length MMP9 using Mca-Pro-Leu-Gly-Leu-Dpa(Dnp)-Ala-Arg-NH2 as substrate measured up to 120 mins by fluorescence assay; outline: as §1
Matrix metalloproteinase-9, sequence (P14780 whole entry): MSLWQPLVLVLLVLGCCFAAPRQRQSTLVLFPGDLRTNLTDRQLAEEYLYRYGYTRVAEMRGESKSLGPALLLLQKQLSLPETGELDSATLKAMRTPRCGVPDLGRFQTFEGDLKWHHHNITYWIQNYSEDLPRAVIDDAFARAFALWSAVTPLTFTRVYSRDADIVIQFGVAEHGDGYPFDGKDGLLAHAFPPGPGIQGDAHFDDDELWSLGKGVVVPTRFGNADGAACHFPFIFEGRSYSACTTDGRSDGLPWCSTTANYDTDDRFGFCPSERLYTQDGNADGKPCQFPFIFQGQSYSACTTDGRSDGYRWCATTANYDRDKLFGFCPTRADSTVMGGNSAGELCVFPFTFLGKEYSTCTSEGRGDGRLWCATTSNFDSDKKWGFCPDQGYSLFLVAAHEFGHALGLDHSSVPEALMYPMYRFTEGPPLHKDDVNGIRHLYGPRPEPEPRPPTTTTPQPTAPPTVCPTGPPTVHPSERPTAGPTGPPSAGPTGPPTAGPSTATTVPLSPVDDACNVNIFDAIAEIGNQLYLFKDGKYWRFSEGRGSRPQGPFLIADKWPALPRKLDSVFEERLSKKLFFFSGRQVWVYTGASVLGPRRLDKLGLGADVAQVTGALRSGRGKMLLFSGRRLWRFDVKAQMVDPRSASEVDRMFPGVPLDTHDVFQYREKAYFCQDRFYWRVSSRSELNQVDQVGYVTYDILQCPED

[4] = system: Blood; experiment: Drug metabolism in C57BL/6 mouse blood assessed as compound remaining at 650 MBq/mL after 15 to 60 mins by UPLC analysis; format: ADME, tissue-based
Outline: (§2)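 C57BL/6 mice given 150 μL of 650 MBq/mL (17.5 mCi/mL) 18F-labelled tracer each; killed by decapitation at 15, 30 and 60 min post-injection. Blood and urine collected, proteins precipitated with twice the volume of ice-cold acetonitrile, centrifuged; supernatants analysed by radio-UPLC for intact tracer versus metabolites.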

[5] = system: Bone; experiment: Drug uptake in C57BL/6 mouse bone at 5.3 MBq, iv by PET/CT imaging; format: ADME, organism-based, Bone element; details: in vivo
Outline: (§3)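 Single C57BL/6 mouse, 5.3 MBq 18F-tracer via tail vein, isoflurane 2−3% in oxygen/air, body kept at 37 °C. Small-animal PET/CT, two-bed static acquisition: anterior 8−22 min, posterior 23−38 min post-injection; images averaged 8−38 min.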

[6] = Drug uptake in C57BL/6 mouse urinary bladder at 5.3 MBq, iv by PET/CT imaging; format: ADME, organism-based; details: in vivo; outline: as §3
[7] = system: Plasma; experiment: Metabolic stability in human plasma at 60 Mbq up to 2 hrs by UPLC analysis; format: ADME, cell-free
Outline: (§4)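 About 60 MBq formulated 18F-tracer (5% ethanol in PBS) added to ~0.5 mL plasma, split into six aliquots. Zero-time sample quenched immediately with methanol; others incubated at 37 °C with shaking and quenched with ice-cold methanol at 5, 30, 60, 90, 120 min. Proteins removed by centrifugation at 10000g, 10 min; supernatants analysed by UPLC.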

[8] = Drug excretion in C57BL/6 mouse urine at 650 MBq/mL after 15 to 60 mins by UPLC analysis; format: ADME, tissue-based; details: in the assay text read “after 60 mins” for “after 15 to 60 mins”, read-out: Drug excretion; outline: as §2
[9] = system: Plasma; experiment: Metabolic stability in rat plasma at 60 Mbq up to 2 hrs by UPLC analysis; format: ADME, cell-free; outline: as §4

Compound | IC50 [2] | IC50 [3] | further results
COc1ccc(-c2ccc(S(=O)(=O)N[C@H](Cc3c[nH]c4ccccc34)C(=O)O)cc2)cc1 | 4.8 nM | 28 nM | 
O=C(Nc1ccc(S(=O)(=O)N[C@H](Cc2c[nH]c3ccccc23)C(=O)O)cc1)c1ccnc(F)c1 | 14 nM | 78 nM | 
O=C(Nc1ccc(S(=O)(=O)N[C@H](Cc2c[nH]c3ccccc23)C(=O)O)cc1)c1ccc(F)nc1 | 7 nM | 17 nM | IC50 [1]: > 1000 nM
O=C(Nc1ccc(S(=O)(=O)N[C@H](Cc2c[nH]c3ccccc23)C(=O)O)cc1)c1cccnc1F | 141 nM | > 1000 nM | 
O=C(Nc1ccc(S(=O)(=O)N[C@H](Cc2c[nH]c3ccccc23)C(=O)O)cc1)c1cc(F)ccn1 | 5.2 nM | 38 nM | 
O=C(O)[C@@H](Cc1c[nH]c2ccccc12)NS(=O)(=O)c1ccc(-c2ccc(Cl)cc2)cc1 | 5.8 nM | 230 nM | 
COc1ccc(Oc2ccc(S(=O)(=O)N[C@H](Cc3c[nH]c4ccccc34)C(=O)O)cc2)cc1 | 3.6 nM | 100 nM | 
O=C(Nc1ccc(S(=O)(=O)N[C@H](Cc2c[nH]c3ccccc23)C(=O)O)cc1)c1ccc([18F])cc1 |  |  | Drug metabolism [4]: Not Active; Drug uptake [5]: Not Active; Drug uptake [6]: Active; Stability [7]: Stable; dose excreted [8]: 85%; Stability [9]: Stable

Now from value to compound, other results behind:

IC50 [2] | IC50 [3] | Compound | further results
0.9 nM | 1 nM | O=C(Nc1ccc(S(=O)(=O)N[C@H](Cc2c[nH]c3ccccc23)C(=O)O)cc1)c1ccc(Br)cc1 | IC50 [1]: > 1000 nM
4.8 nM | 21 nM | O=C(Nc1ccc(S(=O)(=O)N[C@H](Cc2c[nH]c3ccccc23)C(=O)O)cc1)c1ccc(OC(F)(F)F)cc1 | 
1.8 nM | 7 nM | O=C(Nc1ccc(S(=O)(=O)N[C@H](Cc2c[nH]c3ccccc23)C(=O)O)cc1)c1ccc(F)cc1 | IC50 [1]: > 1000 nM
< 1 nM | 1.1 nM | O=C(Nc1ccc(S(=O)(=O)N[C@H](Cc2c[nH]c3ccccc23)C(=O)O)cc1)c1ccc(I)cc1 | 
< 1 nM | 11 nM | COc1ccc(C(=O)Nc2ccc(S(=O)(=O)N[C@H](Cc3c[nH]c4ccccc34)C(=O)O)cc2)cc1 | 
< 1 nM | 97 nM | CC(C)Oc1ccc(C(=O)Nc2ccc(S(=O)(=O)N[C@H](Cc3c[nH]c4ccccc34)C(=O)O)cc2)cc1 | 
< 1 nM | 460 nM | CC(C)COc1ccc(C(=O)Nc2ccc(S(=O)(=O)N[C@H](Cc3c[nH]c4ccccc34)C(=O)O)cc2)cc1 | 
